Compounds with a hit are over-represented: about 2.6% of the library has one in this group of screens.
VLA-4 inh = inhibition in human VLA-4 binding assay, primary screen, VLA-4 allosteric modulator project, MLPCN library, flow cytometry, VLA-4 expressing cells | 330,000 compounds, 0.2% hits | inhibition, % (about 7 µM as worked out from the volumes in the protocol) | ligand binding flow cytometry; in the data active means inhibition above about 50%
Rce1 inh = yeast Rce1p protease inhibitors, primary screen, biochemical, fluorescence, cell-free homogeneous; calls only; 290,000 compounds, 0.27% hits; yeast membranes, quenched prenylated peptide cleavage fluorescence; AID 2563, 2010;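 active means fall in fluorescence gain of 50% or more versus controls, with final raw signal at or below 3038400; inconclusive means same 50% fall but final raw signal above 3038400; inactive means fall in fluorescence gain under 50%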;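 further: plate controls were neutral control wells for no effect and wells lacking membranes for full effect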
TAAR1 antagonist = human TAAR1 antagonists, primary screen, Fluo-8 calcium fluorescence, CHO RD-HGA16 cells; antagonist; inhibition, % at 3 µM; 360,000 compounds, 1.5% hits; AID 624466, 2012;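 active means inhibition above a per-plate cutoff, the mean inhibition of test compounds on that plate plus 3 SD, cut at about 49% in these data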;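 further: 0% = DMSO plus EC80 beta-PEA response and 100% = DMSO alone without agonist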
Target sequence (Q96RJ0 whole entry, looked up): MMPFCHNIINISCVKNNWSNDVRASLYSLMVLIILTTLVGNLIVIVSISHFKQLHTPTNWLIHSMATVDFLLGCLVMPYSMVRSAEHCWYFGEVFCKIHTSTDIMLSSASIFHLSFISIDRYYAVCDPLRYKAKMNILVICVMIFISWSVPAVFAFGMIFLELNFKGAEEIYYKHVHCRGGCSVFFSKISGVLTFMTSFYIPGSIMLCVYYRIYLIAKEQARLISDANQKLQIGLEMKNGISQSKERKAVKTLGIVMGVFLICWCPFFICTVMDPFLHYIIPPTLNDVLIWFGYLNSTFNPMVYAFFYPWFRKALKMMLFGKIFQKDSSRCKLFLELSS
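Assay system: CHO-derived RD-HGA16 cells stably expressing human TAAR1 plus Gα16. Timing: 140 s kinetic read after compound, 140 s after agonist. Technique: kinetic Fluo-8 calcium fluorescence measurement. Measure: % inhibition of agonist calcium response.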
TAAR1 ag = human TAAR1 agonists, primary screen, Fluo-8 calcium fluorescence, CHO RD-HGA16 cells; Trace amine-associated receptor 1 (Homo sapiens), Q96RJ0; vehicle wells 0%, saturating PEA agonist 100%; activation, % at 3 µM; 360,000 compounds, 0.99% hits; AID 624467, 2012;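 active means activation above the mean activation of all test compounds in the run plus 3 SD, cut at about 38% in these data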
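System: CHO-derived RD-HGA16 cells with stable Gα16 and human TAAR1. Times: 17-24 h plating, Fluo-8 75 min 37 °C, 30 min RT. Measured by: calcium-sensitive Fluo-8 signal, excitation 470-495, emission 515-575 nm. Read-out basis: % activation relative to PEA EC100 response. Control set: DMSO and PEA EC100. Repeats: no replicates (n 1).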
Platelet DG rel = inhibitors of platelet dense granule secretion, primary screen, cell-based, MLPCN, human platelets; 300,000 compounds, 0.22% hits; inhibition, %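 (compounds screened at 7.5 µM in platelet-rich plasma)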; human platelet-rich plasma, SFLLRN dense granule ATP release, luminescence; AID 1663, 2009;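 active means mean replicate score, as percent of positive control, at or above 50; inconclusive means mean below 50 but at least one replicate at or above 50; inactive means mean and every replicate below 50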
Active calls of the source: *; i = inactive; ? = inconclusive; / = no result given; + = active, no number.

SMILES	VLA-4 inh	Rce1 inh	TAAR1 antagonist	TAAR1 ag	Platelet DG rel
Cc1ccccc1S(=O)(=O)Cc1ccc(C(=O)N2CCN(c3cccc(C)c3C)CC2)o1	-6	i	73*	26	-1
Clc1ccc2[nH]c3c(c2c1)CNCC3	3	i	-21	32	-2
Cc1cc2nn(-c3cccc4ccccc34)nc2cc1NC(=O)c1cccs1	-10	+	15	1	0
NC(Cc1ccc(Cl)cc1)c1csc(Nc2ccc(C(=O)c3ccccc3)cc2)n1 (centres undefined)	/	/	44	33	/
c1ccc(CCNc2ccc3ncc(-c4cccc5ccccc45)n3n2)nc1	/	/	9	4	/
CN(CC(=O)Nc1ccc(Cl)c(C(F)(F)F)c1)C(=O)C1CC(=O)N(CCc2ccccc2)C1 (centres undefined)	/	/	50*	15	/
c1ccc2c(c1)CCN(c1ncnc3c1[nH]c1ccccc13)C2	1	/	58*	16	-3
COc1ccccc1OCC(=O)Nc1ccc(S(=O)(=O)Nc2onc(C)c2C)cc1	-4	i	3	1	8
NC(=S)N=Nc1c(O)n(Cc2ccc(Br)cc2)c2ccccc12	18	i	-31	0	-3
COc1ccc2cc(C3CC=C(CO)CN3S(=O)(=O)c3ccccc3[N+](=O)[O-])n(C(=O)OC(C)(C)C)c2c1 (centres undefined)	/	/	50*	3	/
O=C(NCCc1c[nH]c2ccccc12)c1c(Cl)nc2sccn12	22	/	23	39*	-2
O=C(COC(=O)c1cccc(NC(=O)c2ccco2)c1)c1ccc(Br)cc1	4	i	62*	13	0
c1ccc(C[n+]2cccc3c4ccccc4ccc32)cc1	-7	+	-11	1	-2
NS(=O)(=O)c1ccc(N/N=C/c2cn(-c3ccccc3)nc2-c2cccs2)cc1	11	+	16	0	-1
OC1(c2cccc(C(F)(F)F)c2)CCN(c2ncnc3c2[nH]c2ccccc23)CC1	4	i	56*	23	-2
CCOc1ccccc1NC(=O)Cn1c(=O)oc2ccccc21	0	i	8	-2	3
Cc1cc(C)n(Cc2ccc(NC(=O)c3ccc(COc4ccccc4Br)cc3)cc2)n1	10	+	49*	5	6
COc1cc(CN2CCC(C(=O)NC(c3ccccc3)c3ccsc3)CC2)cc(OC)c1 (centres undefined)	/	/	2	44*	/
CCN(CC(=O)Nc1ccc(OC)cc1)C(=O)c1cc(-c2cccs2)nn1-c1ccccc1	-8	i	62*	10	1
CCOC(=O)C1=C(COC(=O)/C=C/c2ccc(OC)c(OC)c2)NC(=O)NC1C (centres undefined)	-5	i	22	11	-7
O=C(Nc1ccc(Cl)c(Cl)c1)Nc1nccs1	4	i	-1	43*	7
COc1ccccc1-c1cc(NC=O)c2ncc(-c3cccc(C(=O)N(C)C)c3)n2c1	/	/	23	13	/
Cc1cccc(OCc2nnc(SCC(=O)Nc3sc(C)c(C)c3C#N)n2C)c1	23	i	22	42*	-5
O=C(Nc1cc(C(F)(F)F)ccc1N1CCCC1)C1CC(=O)N(Cc2ccccc2)C1 (centres undefined)	/	/	-13	3	/
COc1cc(C(=O)NNC(=O)c2ccc3c(c2)OCCO3)cc(OC)c1OC	8	/	-6	4	/
SMILES	VLA-4 inh	Rce1 inh	TAAR1 antagonist	TAAR1 ag	Platelet DG rel
COc1ccccc1N1CCN(S(=O)(=O)c2ccc(F)cc2)CC1	11	i	3	38*	-7
CC(C)(C)C(=O)Nc1nnc(SCC(=O)NC2CCCCC2)s1	-3	i	6	-4	3
COc1ccc(CCNCc2cc(C)n(-c3ccc(OC)cc3)c2C)cc1	-2	i	-1	45*	-6
CCOC(=O)C1CCN(C(=O)Cn2nc(C)n3c(cc4cc(F)ccc43)c2=O)CC1	-88	i	-9	2	50*
COc1cc(C(C)=O)ccc1OC(=O)N1CCOCC1	/	/	-16	3	/
CCCn1c(N)c(Sc2ccccc2[N+](=O)[O-])c(=O)n(CCC)c1=O	-14	i	9	1	16
COC(=O)[C@]12CCCCC=C1N(CCC1=CCCCC1)C(=O)[C@H](CC(=O)N1CCCCC1)C2	/	/	17	9	/
COC(=O)c1cccc(NC(=O)CSc2nnc(COc3cccc(C)c3)n2C)c1	23	i	21	12	1
CC(NC(=O)C1CCN(Cc2ccc(Oc3ccccc3)cc2)CC1)c1cccc2ccccc12 (centres undefined)	/	/	49*	25	/
C#CCN1CCc2onc(-c3ccc(Br)cc3)c2C1=O	/	/	-13	1	/
Cc1sc(NC(=O)CSc2nnnn2C(C)C)c(C#N)c1C	0	i	-29	24	1
O=C(CSc1nnc(-c2ccccc2O)o1)Oc1ccc(Br)cc1	8	i	17	8	-17
CCCNC(=O)c1ccccc1NC(=O)COc1cccc2c1OC(C)(C)C2	-8	i	50*	8	12
Cc1ccc(NC(=O)Cn2c(=O)oc3ccccc32)cc1	8	i	9	0	-8
O=C1C2C(C(=O)N1/N=C/c1ccc([N+](=O)[O-])o1)C1C=CC2C12CC2 (centres undefined)	5	i	6	-2	-1
CCCCn1nnnc1C(c1cc2ccccc2o1)N1CCN(C(=O)OCC)CC1 (centres undefined)	/	/	-7	2	/
COc1cc(CNCc2ccccc2)cc(Cl)c1OC	-2	i	-5	3	5
COc1ccc(C(=O)N/N=C/c2c(C)[nH]c(=O)[nH]c2=O)cc1	-5	i	13	4	-2
COc1cc(C(c2sc3nc(C)nn3c2O)N2CCOCC2)cc(OC)c1OC (centres undefined)	-1	i	-5	1	67*
Cc1cccc(OCCN2C(=O)C(=O)c3cc(C)ccc32)c1	35	+	-7	-1	11
Cc1cccc(CC(Cc2nc3ccccc3[nH]2)c2nc3ccccc3[nH]2)c1 (centres undefined)	12	i	52*	14	2
CC(C)OC(=O)c1c(N)n(CCCN2CCOCC2)c2nc3ccccc3nc12	0	+	-5	6	-1
Cc1ccc(CCNC(=O)C2CCN(S(=O)(=O)c3ccc4c(c3)NC(=O)C(C)S4)CC2)cc1 (centres undefined)	14	i	61*	13	0
Cc1[nH]c(=S)c(C#N)c(C)c1Cc1ccccc1	17	i	-9	3	-2
